Molecules are shown by their SMILES. Calls of active or inactive are those of the source. The rule behind the calls is not given here.

The test system of one assay is LNCaP. As to the kind of experiment: Induction of antibody dependent cytotoxicity against human LNCAP cells assessed as induction of cell lysis at 1 uM incubated for 5 mins at pH 6 to 7.4 followed by compound washout prior to anti-FITC antibody addition for 30 mins and subsequent human haNK cell addition at 5:1 effector to target ratio measured after 4 hrs by LDH release assay. The class given is functional, cell-based. A digest of the protocol:
(§1)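 150000 target cells (MDA-MB-231; also LnCap, SK-OV-3 with haNK) treated with conjugate 5 min at 37 °C, pH 7.4 or 6.0, washed, 25 μg/mL anti-FITC rabbit polyclonal 30 min 4 °C, then 4 h at 37 °C with PBMCs at 50:1 (RPMI) or haNK at 5:1 (MEMα). LDH release; % lysis relative to antibody-only pH 7.4 cells; mean ± SEM, n = 3–12.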

Assay [1] relates to MDA-MB-231. As to the kind of experiment: Induction of opsonization in human MDA-MB-231 cells assessed as increase in recruitment of anti-FITC antibody to cell surface at 1 uM measured after 5 mins at pH 6 to 7.4 by Alexa Fluor 647 conjugated anti-FITC antibody based immunofluorescence microscopic analysis. The class given is functional. An outline of the steps: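 Adherent MDA-MB-231 on poly-L-lysine coverslips given 1 μM conjugate for 5 min, 37 °C, pH 7.4 or 6.0, methanol-fixed, then Alexa Fluor 647 anti-FITC rabbit polyclonal at 30 μg/mL for 1 h at 37 °C, Hoechst nuclear stain; fluorescence microscopy, 20× objective.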

For assay [2], the system named is MDA-MB-231. In words: Induction of antibody dependent cytotoxicity against human MDA-MB-231 cells assessed as induction of cell lysis at > 1 uM incubated for 5 mins at pH 6 to 7.4 followed by compound washout prior to anti-FITC antibody addition for 30 mins and subsequent human haNK cell addition at 5:1 effector to target ratio measured after 4 hrs by LDH release assay. The class given is functional, cell-based. A digest of the protocol: as §1

Assay [3] has as its system MDA-MB-231. As to the kind of experiment: Induction of opsonization in human MDA-MB-231 cells assessed as increase in recruitment of anti-FITC antibody to cell surface at 1 uM measured after 5 to 10 mins at pH 6 by Alexa Fluor 647 conjugated anti-FITC antibody based flow cytometry relative to pH 7.4. It is filed as functional. A digest of the protocol: (§2)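 Cells in suspension (350000 MDA-MB-231) given 1 μM pH-adjusted conjugate for 5 or 10 min at 37 °C, pH 7.4 or 6.0, washed, then Alexa Fluor 647 anti-FITC mouse mAb in PBS/10% FBS 30 min at 4 °C, PFA-fixed. Flow cytometry, ≥3000 events; fold over pH 7.4 antibody-only cells; mean ± SEM, n = 3.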

The subject of assay [4] is MDA-MB-231. As to the kind of experiment: Induction of antibody dependent cytotoxicity against human MDA-MB-231 cells assessed as cell lysis at 0.1 uM incubated for 5 mins at pH 6 followed by compound washout prior to anti-FITC antibody addition for 30 mins and subsequent human PBMC addition at 50:1 effector to target ratio measured after 4 hrs by LDH release assay relative to control. It is filed as functional. An outline of the steps: as §1

The subject of a further assay is Lipid bilayer. In words: Binding affinity to POPC large unilamellar vesicle at 1:300 ratio measured after 30 mins at pH 5 to 7.4 by tryptophan fluorescence spectroscopic analysis. An outline of the steps:
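Peptide (7 μM final, from 20 μM stock in 5 mM sodium phosphate pH 8.0) with extruded 100 nm POPC LUVs at 1:300; pH set with HCl, 30 min RT before tryptophan emission spectra were recorded.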

Assay [5] relates to MDA-MB-231. As to the kind of experiment: Induction of opsonization in human MDA-MB-231 cells assessed as increase in recruitment of anti-FITC antibody to cell surface at 1 uM measured after 5 to 10 mins at pH 6 to 7.4 by Alexa Fluor 647 conjugated anti-FITC antibody based flow cytometry. The class given is functional. An outline of the steps: as §2
Assay [6] deals with MDA-MB-231. As to the kind of experiment: Induction of antibody dependent cytotoxicity against human MDA-MB-231 cells assessed as increase in cell lysis at 0.1 uM incubated for 5 mins at pH 6 followed by compound washout prior to anti-FITC antibody addition for 30 mins and subsequent human PBMC addition at 50:1 effector to target ratio measured after 4 hrs by LDH release assay relative to pH 7.4. The class given is functional. An outline of the steps:
as §1

The test system of assay [7] is MDA-MB-231. In words: Induction of antibody dependent cytotoxicity against human MDA-MB-231 cells assessed as induction of cell lysis up to 1 uM incubated for 5 mins at pH 6 to 7.4 followed by compound washout prior to anti-FITC antibody addition for 30 mins and subsequent human haNK cell addition at 5:1 effector to target ratio measured after 4 hrs by LDH release assay. The class given is functional, cell-based. An outline of the steps:
as §1

The test system of the next assay is SK-OV-3. As to the kind of experiment: Induction of antibody dependent cytotoxicity against human SKOV3 cells assessed as induction of cell lysis at 1 uM incubated for 5 mins at pH 6 to 7.4 followed by compound washout prior to anti-FITC antibody addition for 30 mins and subsequent human haNK cell addition at 5:1 effector to target ratio measured after 4 hrs by LDH release assay. The class given is functional, cell-based. A digest of the protocol:
as §1

Assay [8] relates to MDA-MB-231. As to the kind of experiment: Induction of antibody dependent cytotoxicity against human MDA-MB-231 cells assessed as cell lysis at > 0.1 uM incubated for 5 mins at pH 6 followed by compound washout prior to anti-FITC antibody addition for 30 mins and subsequent human PBMC addition at 50:1 effector to target ratio measured after 4 hrs by LDH release assay. The class given is functional, cell-based. An outline of the steps:
as §1

In the case of `CC[C@H](C)[C@H](NC(=O)[C@@H]1CCCN1C(=O)[C@H](CC(N)=O)NC(=O)[C@H](CCC(N)=O)NC(=O)[C@H](CCC(=O)O)NC(=O)[C@H](CSC1CC(=O)N(CCC(=O)NOCCOCCOCCOCCOCCOCCOCCOCCOCCOCCOCCOCCC(=O)NCCCNC(=O)c2ccc(-c3c4ccc(=O)cc-4oc4cc(O)ccc34)c(C(=O)O)c2)C1=O)NCC(N)=O)C(=O)N[C@@H](Cc1ccc(O)cc1)C(=O)N[C@@H](Cc1c[nH]c2ccccc12)C(=O)N[C@@H](C)C(=O)N[C@@H](CCCNC(=N)N)C(=O)N[C@@H](Cc1ccc(O)cc1)C(=O)N[C@@H](C)C(=O)N[C@@H](CC(=O)O)C(=O)N[C@@H](Cc1c[nH]c2ccccc12)C(=O)N[C@@H](CC(C)C)C(=O)N[C@@H](Cc1ccccc1)C(=O)N[C@H](C(=O)N[C@H](C(=O)N1CCC[C@H]1C(=O)N[C@@H](CC(C)C)C(=O)N[C@@H](CC(C)C)C(=O)N[C@@H](CC(C)C)C(=O)N[C@@H](CC(C)C)C(=O)N[C@@H](CC(=O)O)C(=O)N[C@@H](CC(C)C)C(=O)N[C@@H](C)C(=O)N[C@@H](CC(C)C)C(=O)N[C@@H](CC(C)C)C(=O)N[C@H](C(=O)N[C@@H](CC(=O)O)C(=O)N[C@@H](C)C(=O)N[C@@H](CC(=O)O)C(=O)N[C@@H](CCC(=O)O)C(=O)NCC(=O)N[C@H](C(=O)NCC(N)=O)[C@@H](C)O)C(C)C)[C@@H](C)O)[C@@H](C)O` (stereo partly specified), the result in the assay with LNCaP, in the assay on MDA-MB-231 [1], in the assay on Lipid bilayer, in the assay with MDA-MB-231 [5], with MDA-MB-231 [7] and in the assay with SK-OV-3 was Active. The outcome with MDA-MB-231 [2] and with MDA-MB-231 [8] was inactive. Further, the “fold change (FC)” value in the assay on MDA-MB-231 [3] stood at 5.4; with MDA-MB-231 [6], 2. Also, the Activity in the assay with MDA-MB-231 [4] was determined as 40%.

Values taken from ChEMBL document CHEMBL4354869, “pH-Dependent Grafting of Cancer Cells with Antigenic Epitopes Promotes Selective Antibody-Mediated Cytotoxicity” (J Med Chem, 2020).
